Laboratory results published in publication PMC4245089 (International Journal of Nanomedicine, 2014).
Values joined by “and” are separate entries in the source; they are usually repeats but may differ in a detail not shown here. Identical values can stand only once. “Also recorded” adds a separate entry of the source.

Columns and labels:
[1] = system: P. berghei-ANKA-infected C57BL/6 mice; assay: Liver and kidney function tests; assay type: in vivo; details: serum
uninfected erythrocytes = assay: Nanotized curcumin uptake assay by fluorimetry, uninfected erythrocytes; assay type: cell-based; details: 1 μM
[2] = system: Human fibroblast L-929 cells; assay: Cell viability assay; assay type: cell-based; details: 8.11-129.88 μmol/L; 24, 48 and 72 hours
Method in brief: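 L-929 fibroblasts seeded at 1×10^4 cells/well in DMEM. Exposed to native or nanoparticle test compound at 8.11–129.88 μmol/L for 24, 48 and 72 h. MTT (12 mM) added for 2 h at 37°C. Formazan dissolved in DMSO for 1 h at 37°C in the dark. Absorbance read at 595 nm.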

[3] = system: P. falciparum 3D7 strain (chloroquine sensitive); assay: Growth inhibition of blood-stage P. falciparum 3D7 by microscopy; assay type: cell-based, Plasmodium falciparum
Method in brief: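 Human RBCs were infected with synchronized 3D7 ring stages and held at 10% hematocrit and 2% parasitemia, with medium changed every 24 h. Ten concentrations were run in duplicate, and stage of action was tested at 2.5 μM. Giemsa smears were read at 48 and 72 h. Percent parasitemia was taken as infected/total RBCs over at least ten fields. Dead parasites were scored by lost membrane, shrinkage or unstained cytoplasm.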

P. berghei-ANKA = assay: Dose kinetics / antimalarial efficacy in P. berghei-ANKA-infected C57BL/6 mice; assay type: in vivo, Plasmodium berghei; details: oral, 10 mg/kg body weight
Method in brief: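 C57BL/6 mice were infected intravenously with 2.5×10^6 P. berghei-ANKA parasites. Oral dosing began 24 h post-infection and ran twice weekly for 1 month at 10, 20 and 40 mg/kg body weight. Parasitemia was counted every fourth day, and mean survival days were recorded. Optimum dose was set by Peterson's test and mortality rate. Data are mean ± SEM, n=6.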

[4] = Aqueous dispersibility and storage stability of lyophilized powder; assay type: physicochemical
parasitized erythrocytes = assay: Nanotized curcumin uptake assay by fluorimetry, parasitized erythrocytes; assay type: cell-based; details: treated (parasitized) cultures, 1 μM
[5] = mice, oral
[6] = day 6, curcumin forms 20 mg/kg oral biweekly
[7] = day 15, curcumin forms 20 mg/kg oral biweekly
[8] = day 21, curcumin forms 20 mg/kg oral biweekly

Structure (SMILES) | ALP [1, 6] [KA units] | Bilirubin [1, 6] | Creatinine [1, 6] [mg/dL] | SGOT activity [1, 6] [U/L] | SGPT activity [1, 6] [U/L] | Urea [1, 6] [mg/dL] | ALP [1, 7] [KA units] | Bilirubin [1, 7] [mg/dL] | Creatinine [1, 7] [mg/dL] | SGOT activity [1, 7] [U/L] | SGPT activity [1, 7] [U/L] | Urea [1, 7] [mg/dL] | Bilirubin [1, 8] | Creatinine [1, 8] [mg/dL] | SGOT activity [1, 8] [U/L] | SGPT activity [1, 8] [U/L] | Urea [1, 8] [mg/dL] | other results
CCN(CC)CCCC(C)Nc1ccnc2cc(Cl)ccc12 (stereo not drawn) [chloroquine] | 16.4±2.61 | 1.15 ± 0.16 mg/dL | 2.10 ± 0.24 | 36.20±0.72 | 39.41±4.32 | 50.32 ± 2.43 | 10.6±2.31 | 1.82 ± 0.18 | 1.60 ± 0.27 | 33.31±0.61 | 32.34±3.42 | 40.82 ± 2.51 | 0.60 ± 0.24 mg/dL | 1.23 ± 0.17 | 14.14±0.51 | 30.17±3.61 | 33.44 ± 2.56 | 
COc1cc(C=CC(=O)CC(=O)C=Cc2ccc(O)c(OC)c2)ccc1O [native curcumin, 1,7-bis(4-hydroxy 3-methoxyphenyl)-1,6-heptadiene-3,5-dione] | 30.72±2.92 | 1.6 mg/dL and 1.60 ± 0.36 mg/dL | 3.29 ± 0.37 | 66.43±0.65 | 98.34±4.68 | 54.24 ± 2.37 | 28.81±2.65 | 2.19 ± 0.20 | 2.90 ± 0.46 | 72.80±0.71 | 102.69±5.71 | 61.72 ± 2.61 | 2.10 mg/dL and 2.10 ± 0.25 mg/dL | 2.70 ± 0.51 | 75.71±0.47 | 136.31±6.45 | 87.46 ± 2.54 | ALP [1, 8]: 36.91±2.67 KA units; concentration found inside the cells (uninfected erythrocytes; first growth cycle, n=3): 240 nM; concentration found inside the cells (uninfected erythrocytes; second growth cycle): 100 nM; cytotoxicity (growth inhibition of L-929 cells) [2]: marginal cytotoxic effects; IC50 ([3]; Plasmodium falciparum, 3D7, read-out: IC50 for growth inhibition of parasites): 5 µM; parasites eradicated ([3]; synchronized ring stage culture, 2.5 μM, 72 hours): 60%; survival (to day) (P. berghei-ANKA): 20 days; dispersibility / solubility in water [4]: only soluble in organic solvents such as dimethyl sulfoxide; also recorded: completely insoluble in water; concentration found inside the cells (parasitized erythrocytes; first growth cycle, n=3): 300 nM; concentration found inside the cells (parasitized erythrocytes; second growth cycle): 250 nM; time post-feeding until which curcumin was present/detectable in plasma [5]: 15 h
